Reference: PubChem BioAssay AID2307 (NMMLSC, 2010)

Target: Regulator of G-protein signaling 8 (Homo sapiens) (UniProt P57771)
Assay: small molecules altering RGS8 binding of Galphao – biochemical, multiplex bead flow cytometry, SAR compounds, SAR follow-up (AID 2307)
Conditions: bead-based flow cytometry, AF488-Galphao binding to RGS8; for Ki: measured here: Ki calculated from EC50
Method in brief: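 Assay system: streptavidin bead-bound biotinylated RGS8; Schedule: 30–90 min binding, room temperature; Technique: flow cytometry, 530 nm bead fluorescence; Read-out basis: percent binding vs DMSO and RGS-free beads, four-parameter EC50, Ki from EC50; Benchmarks: DMSO wells as high, RGS-free blank beads as low; Replicates: duplicates.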

Sequence of Regulator of G-protein signaling 8 (Homo sapiens) (P57771 whole entry, looked up): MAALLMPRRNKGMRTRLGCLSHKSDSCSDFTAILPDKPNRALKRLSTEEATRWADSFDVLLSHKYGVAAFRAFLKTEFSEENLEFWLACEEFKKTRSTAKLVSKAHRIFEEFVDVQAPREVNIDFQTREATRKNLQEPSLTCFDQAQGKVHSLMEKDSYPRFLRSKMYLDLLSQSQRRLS

| EC50 [µM] | Ki [µM] | Compound |
| --- | --- | --- |
| 0.029 | 0.02 | NS(=O)(=O)c1ccc(N/N=C/c2ccc(O)c(O)c2O)c([N+](=O)[O-])c1 |
| – | 3.59 | CCC(=O)NC(c1ccc(C)cc1)c1cc([N+](=O)[O-])c2cccnc2c1O (stereo not given) |
| – | 0.58 | CC1(C)OC(=O)C(=Cc2ccc(-c3ccc(S(N)(=O)=O)cc3)o2)C(=O)O1 |
| – | 0.26 | CN=c1scc(C)n1/N=C/c1ccc(O)c(O)c1O |
| – | 0.15 | COc1ccc(C2=CC(=O)C=CC2=O)cc1 |
| – | 0.47 | CCN=c1scc(C)n1/N=C/c1ccc(O)c(O)c1O |
| – | 2.64 | Cc1cccc(N2CCN(C(=O)COc3nsc4nc(C)cc(C)c34)CC2C)c1 (stereo not given) |
| – | 0.02 | CN1CCN(C2=C(Cl)C(=O)C(c3cnc(N4CCCCC4)s3)=C(Cl)C2=O)CC1 |
| – | 0.18 | Cc1[nH]n(-c2ccccc2)c(=S)c1C=Nc1cccc([N+](=O)[O-])c1 |
| – | 0.7 | COC(=O)CCC(=O)Nc1sc(C)c(C)c1C(N)=O |
| – | 0.47 | O=C(NCCCN1CCOCC1)c1sc2cc([N+](=O)[O-])ccc2c1Cl |
| – | 0.07 | CC(=O)OCCCNc1cc(Sc2nc3ccccc3s2)c2nonc2c1[N+](=O)[O-] |
| – | 0.17 | CC(NC(=O)c1sc2cc([N+](=O)[O-])ccc2c1Cl)C(C)(C)C (stereo not given) |
| – | 0.1 | O=C(COc1ccccc1C(=O)N/N=C/c1ccc(O)c(O)c1)N/N=C/c1ccc(O)c(O)c1 |
| – | 0.02 | O=c1c2ccccc2sn1-c1ccc(S(=O)(=O)N2CCCC2)cc1 |
| – | 0.11 | Cc1cc(Cl)ccc1N=c1ssnc1Cl |
| – | 0.32 | O=C(Cc1csc(N2CCOCC2)n1)N/N=C/c1ccc(O)c(O)c1O |
| – | 0.46 | Cc1cccc(N2CCN(C(=O)Cn3sc4nc(C)cc(C)c4c3=O)CC2C)c1 (stereo not given) |
| – | 2.59 | CCN(CC)S(=O)(=O)c1cccc(-c2n[nH]c(=S)n2/N=C/c2ccc(C(=O)OC)cc2)c1 |
| – | 0.43 | Cc1[nH]n(-c2ccccc2)c(=S)c1C=NCCCN=Cc1c(C)[nH]n(-c2ccccc2)c1=S |
| – | 0.34 | CCN(CC)S(=O)(=O)c1cccc(C(=O)N/N=C/c2ccc(O)c(O)c2O)c1 |
| – | 0.15 | CCOC(=O)c1sc(NC(=O)CSc2nnc(Cc3ccccc3)o2)c(C#N)c1C |
| – | 0.06 | O=C1C(Cl)=C(N2CCCCC2)C(=O)C(Cl)=C1c1cnc(N2CCCCC2)s1 |
| – | 0.4 | Nc1c(C(=O)NCC2CCCO2)sc2nc3c(c(-c4ccco4)c12)CC/C3=C/c1ccco1 (stereo not given) |
